For assay [1], the system named is Rattus norvegicus. The assay is described as follows: Effect of peroral administration of compound on acid secretion inhibition in the PLR; Value ranges from 4.0-13.6. In kind it is functional. The essentials:
(§1)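 Rats (male Carworth Farms, 270–360 g) fasted 18 h; compound in PEG 200 by gavage 1 h before pylorus ligation under ether, six per group. Gastric contents collected 2 h post-ligation; pH, volume, titre (NaOH to pH 7.4) measured, output = volume × titre.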

In assay [2] the test system is Rattus norvegicus. The assay can be described thus: Effect of intravenous administration of compound on acid secretion inhibition in the PLR; Value ranges from 0.7-5.0. In kind it is functional. The gist of the method: (§2)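 Male Carworth Farms rats (270–360 g), fasted 18 h, pylorus ligated under ether; compound in PEG 200 given intravenously at ligation, six rats per group. Gastric contents taken 2 h after ligation, centrifuged, titrated with NaOH to pH 7.4; output = volume × titre.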

Assay [3] deals with Rattus norvegicus. The assay is described as follows: Gastric antisecretory activity in pylorus ligated rat at a concentration of 50 mg/kg perorally, expressed as % decrease in mean titratable acid output of gastric juice in treated vs. control groups. The class given is functional. The settings on record: route oral. The essentials: (§3)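 Male Carworth Farms rats (270–360 g), fasted 18 h with water; compound in PEG 200 by gavage 1 h before pylorus ligation under ether. Killed 2 h after ligation; juice centrifuged, volume and pH measured, supernatant titrated with NaOH to pH 7.4, output = volume × titre. Mean of six to seven animals against controls.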

For assay [4], the system named is Rattus norvegicus. The assay is described as follows: Effect of intraduodenal administration of compound on acid secretion inhibition in the PLR; Value ranges from 0.5-4.4. In kind it is functional.
The subject of assay [5] is Rattus norvegicus. The assay is described as follows: Effect of intravenous administration of compound on acid secretion inhibition in the PLR; Value ranges from 1.5-9.5. In kind it is functional. The essentials:
as §2

For assay [6], the system named is Rattus norvegicus. The assay is described as follows: Gastric antisecretory activity in pylorus-ligated rat at a concentration of 50 mg/kg perorally, expressed as increase in mean pH. The class given is functional. As to conditions: route oral. The gist of the method: as §3
Assay [7] deals with Rattus norvegicus. The assay can be described thus: Effect of intraduodenal administration of compound on acid secretion inhibition in the PLR; Value ranges from 0.6-6.7. In kind it is functional.
Assay [8] deals with Rattus norvegicus. The assay can be described thus: Effect of peroral administration of compound on acid secretion inhibition in the PLR; NS means no significant dose response. The class given is functional, organism-based. The gist of the method:
as §1

Assay [9] has as its system Rattus norvegicus. The assay is described as follows: Effect of intraduodenal administration of compound on acid secretion inhibition in the PLR; Value ranges from 4.7-9. The class given is functional.
Assay [10] relates to Rattus norvegicus. The assay can be described thus: Effect of peroral administration of compound on acid secretion inhibition in the PLR; Value ranges from 8.8-14.7. The class given is functional.
Assay [11] relates to Rattus norvegicus. The assay is described as follows: Effect of peroral administration of compound on acid secretion inhibition in the PLR; Value ranges from 4.1-12.1. In kind it is functional.
For assay [12], the system named is Rattus norvegicus. The assay is described as follows: Effect of intraduodenal administration of compound on acid secretion inhibition in the PLR; Value ranges from 0.5-2.7. The class given is functional.
Assay [13] deals with Rattus norvegicus. The assay is described as follows: Effect of intraduodenal administration of compound on acid secretion inhibition in the PLR; Value ranges from 0.9-4.7. The class given is functional.

As for `c1ccc2c(c1)Oc1ccccc1C2NCCn1ccnc1`, the ED50 was 7.7 mg/kg with Rattus norvegicus [1]; 2 mg/kg in the assay on Rattus norvegicus [2]; 1.7 mg/kg with Rattus norvegicus [4]; 3.3 mg/kg with Rattus norvegicus [5]; 2.4 mg/kg in the assay with Rattus norvegicus [7]; “Not significant” with Rattus norvegicus [8]. Further, the “Delta TAO” value in the assay with Rattus norvegicus [3] is recorded as 98. In the assay on Rattus norvegicus [6], the “Delta pH” value was 5.8.
As for `CC(Cc1ccccn1)NC1c2ccccc2Oc2ccccc21` (stereo unspecified), the ED50 in the assay with Rattus norvegicus [9] is 6.3 m equiv [H+] l-1; in the assay on Rattus norvegicus [10], 11.4 m equiv [H+] l-1; with Rattus norvegicus [8], “Not significant”. Moreover, the Acid output in the assay on Rattus norvegicus [11] is 7.3 u equiv of [H+] 2hr-1; with Rattus norvegicus [12], 1.3 u equiv of [H+] 2hr-1. Also, in the assay on Rattus norvegicus [3], the “Delta TAO” value is recorded as 89. In the assay on Rattus norvegicus [13], this molecule gave a Volume of 2.2 ml 2hr-1. The “Delta pH” value in the assay with Rattus norvegicus [6] amounted to 3.8.
